The results in this text go back to ChEMBL document CHEMBL1126323, “Inhibitors of protein kinase C. 2. Substituted bisindolylmaleimides with improved potency and selectivity” (J Med Chem, 1992).

Assay [1] is described as follows: Inhibition of c-AMP dependent protein kinase A (PKA) in bovine heart. The gist of the method:
(§1)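 Kinase assay on PKA isolated from bovine heart, run by a method described earlier. Each data point was done in triplicate. IC50 values are the mean of at least two independent assays.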

The target in a further assay is Protein kinase C (PKC). The assay can be described thus: Inhibition of protein kinase C (PKC) in rat brain. The assay is classed as tissue-based. A digest of the protocol:
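PKC from rat brain was assayed by a method described earlier. Each data point was done in triplicate. IC50 is the mean of at least two independent determinations.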

A short description of assay [2]: Inhibition of protein kinase A (PKA) in bovine heart. The gist of the method:
as §1

By IC50 is commonly meant the point on the concentration scale where inhibition reaches its midpoint. High values mean a need for much substance, low ones inhibition by little substance. `Cn1cc(C2=C(c3cn(CCO)c4ccccc34)C(=O)NC2=O)c2ccccc21`: the half-inhibitory concentration (IC50) was determined as 22.1 µM in assay [1] and 0.34 µM against Protein kinase C (PKC).

Regarding `Cn1cc(C2=C(c3cn(CCCN)c4ccccc34)C(=O)NC2=O)c2ccccc21`, the IC50 stood at 5.2 µM in assay [1] and 0.075 µM on Protein kinase C (PKC).

`Cn1cc(C2=C(c3cn(CCCCN)c4ccccc34)C(=O)NC2=O)c2ccccc21`: the IC50 in assay [1] was found to be 9.3 µM; on Protein kinase C (PKC), 0.055 µM.

Take `Cn1cc(C2=C(c3cn(CCSC(=N)N)c4ccccc34)C(=O)NC2=O)c2ccccc21`: the IC50 is 12.1 µM in assay [2] and 0.041 µM against Protein kinase C (PKC).

With `Cn1cc(C2=C(c3cn(CCCO)c4ccccc34)C(=O)NC2=O)c2ccccc21`, the figures for the IC50 (in assay [1]; against Protein kinase C (PKC)) were 14.2 µM and 0.13 µM, respectively.

Turning to `Cn1cc(C2=C(c3cn(CCC/N=C(\N)N[N+](=O)[O-])c4ccccc34)C(=O)NC2=O)c2ccccc21`, the IC50 in assay [2] was determined as 4.9 µM; against Protein kinase C (PKC), 0.026 µM.

As for `Cn1cc(C2=C(c3cn(CCCCSC(=N)N)c4ccccc34)C(=O)NC2=O)c2ccccc21`, the IC50 in assay [2] worked out at 2.7 µM; on Protein kinase C (PKC) it was 0.028 µM.

On to `CN(C)CCCn1cc(C2=C(c3cn(C)c4ccccc34)C(=O)NC2=O)c2ccccc21`, for which the IC50 in assay [1] worked out at 25.6 µM; against Protein kinase C (PKC), 0.045 µM.

For the compound `Cn1cc(C2=C(c3cn(CCCCCN)c4ccccc34)C(=O)NC2=O)c2ccccc21`, the IC50 in assay [1] is 10.4 µM; against Protein kinase C (PKC) it was 0.076 µM.

Regarding `Cn1cc(C2=C(c3cn(CCCSC(=N)N)c4ccccc34)C(=O)NC2=O)c2ccccc21` [BISINDOLYLMALEIMIDE IX], the IC50 in assay [2] was determined as 0.9 µM; at Protein kinase C (PKC) it was 0.01 µM.

For `Cn1cc(C2=C(c3cn(CCCCCSC(=N)N)c4ccccc34)C(=O)NC2=O)c2ccccc21`, the IC50 in assay [2] came out at 4.6 µM; at Protein kinase C (PKC) it was 0.047 µM.

Take `Cn1cc(C2=C(c3cn(CCCCCO)c4ccccc34)C(=O)NC2=O)c2ccccc21`: the IC50 in assay [1] stood at 21.3 µM; against Protein kinase C (PKC), 0.28 µM.

Take `Cn1cc(C2=C(c3cn(CCCCO)c4ccccc34)C(=O)NC2=O)c2ccccc21`: the IC50 in assay [1] was 18.4 µM; at Protein kinase C (PKC) it was 0.17 µM.

As to `Cn1cc(C2=C(c3cn(CCCCC(=N)N)c4ccccc34)C(=O)NC2=O)c2ccccc21`, the IC50 in assay [1] was found to be 7.4 µM; on Protein kinase C (PKC), 0.031 µM.

`Cn1cc(C2=C(c3cn(CCC[N+](C)(C)C)c4ccccc34)C(=O)NC2=O)c2ccccc21`: the concentration for half-maximal inhibition (IC50) in assay [1] came out at 64.5 µM; on Protein kinase C (PKC), 0.093 µM.

For the compound `Cn1cc(C2=C(c3cn(CCCN=C(N)N)c4ccccc34)C(=O)NC2=O)c2ccccc21`, the half-inhibitory concentration (IC50) in assay [1] was determined as 2.9 µM; against Protein kinase C (PKC), 0.019 µM.

`Cn1cc(C2=C(c3cn(CCN)c4ccccc34)C(=O)NC2=O)c2ccccc21`: the IC50 came to 8.9 µM in assay [1] and 0.064 µM against Protein kinase C (PKC).

On to `CNCCCn1cc(C2=C(c3cn(C)c4ccccc34)C(=O)NC2=O)c2ccccc21`, for which the IC50 in assay [1] turned out to be 11.9 µM; against Protein kinase C (PKC), 0.035 µM.
